≈ marks a conversion by molar mass, not a printed value.
Key:
[1] = Selectivity ratio of IC50 for Vero cells to MIC for Mycobacterium tuberculosis H37Rv ATCC 27294; assay type: functional
Summary of the method: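 SI is the ratio of the IC50 measured in VERO cells (72 h MTT) to the MIC against M. tuberculosis H37Rv (MABA, 90% fluorescence reduction). An SI of 10 or more counts as active at the second screening level.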

Vero = assay: Cytotoxicity against african green monkey Vero cells after 72 hrs by MTT assay; assay type: cell-based; conditions: Chlorocebus sabaeus
Summary of the method: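 VERO cells were exposed to compound for 72 h. Viability was read from cellular conversion of MTT to formazan (CellTiter 96 non-radioactive proliferation assay), and the IC50 was determined.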

[2] = tested on: Mycobacterium tuberculosis; assay: Antituberculosis activity against Mycobacterium tuberculosis H37Rv ATCC 27294; assay type: functional
[3] = tested on: Mycobacterium tuberculosis; assay: Antituberculosis activity against Mycobacterium tuberculosis H37Rv ATCC 27294 after 4 days by microplate alamar blue assay; assay type: functional; conditions: H37Rv ATCC 27294, 96 h
Summary of the method: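 M. tuberculosis H37Rv (ATCC 27294) in BACTEC 12B medium, tested by Microplate Alamar Blue Assay across a range of lower concentrations. MIC is the lowest concentration giving a 90% reduction in fluorescence versus controls. Rifampicin was the reference.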

Structure (SMILES) | Selectivity ratio [1] | IC50 (Vero) | Activity [2] | MIC [3]
COc1ccc(CCNC(=O)c2c(C)[n+]([O-])c3ccc(F)cc3[n+]2[O-])cc1 | >153.84 | > 30 µg/mL | >=90% | < 0.195 µg/mL
Cc1cc2c(cc1C)[n+]([O-])c(C(=O)NCc1ccccc1)c(C)[n+]2[O-] |  |  | >=90% | > 100 µg/mL
COc1ccc(CNC(=O)c2c(C)[n+]([O-])c3cc(Cl)c(Cl)cc3[n+]2[O-])cc1 |  |  | >=90% | 
Cc1c(C(=O)NCc2ccccc2)[n+]([O-])c2cc(F)c(F)cc2[n+]1[O-] | 10.64 | 18.4 µg/mL (≈ 53.2 µM) | >=90% | 1.73 µg/mL (≈ 5 µM)
COc1ccc2c(c1)[n+]([O-])c(C(=O)NCc1ccccc1)c(C)[n+]2[O-] |  |  | >=90% | 12.3 µg/mL (≈ 36.4 µM)
Cc1ccc2c(c1)[n+]([O-])c(C(=O)NCCc1ccccc1)c(C)[n+]2[O-] | >11.6 | > 100 µg/mL | >=90% | 8.62 µg/mL (≈ 25.6 µM)
COc1ccc(CNC(=O)c2c(C)[n+]([O-])c3ccc(F)cc3[n+]2[O-])cc1 | >19.893 | > 30 µg/mL | >=90% | 1.51 µg/mL (≈ 4.22 µM)
COc1ccc(CCNC(=O)c2c(C)[n+]([O-])c3cc(F)c(F)cc3[n+]2[O-])cc1 | >14.577 | > 30 µg/mL | >=90% | 2.06 µg/mL (≈ 5.29 µM)
Cc1c(C(=O)NCCc2ccccc2)[n+]([O-])c2cc(F)c(F)cc2[n+]1[O-] | >58.027 | > 30 µg/mL | >=90% | 0.517 µg/mL (≈ 1.44 µM)
COc1ccc(CNC(=O)c2c(C)[n+]([O-])c3ccccc3[n+]2[O-])cc1 | >10.537 | > 30 µg/mL | >=90% | 2.85 µg/mL (≈ 8.39 µM)
Cc1c(C(=O)NCCc2ccccc2)[n+]([O-])c2ccccc2[n+]1[O-] | >32.81 | > 100 µg/mL | >=90% | 3.05 µg/mL (≈ 9.43 µM)
COc1ccc(CNC(=O)c2c(C)[n+]([O-])c3cc(F)c(F)cc3[n+]2[O-])cc1 | 21.734 | 16.6 µg/mL (≈ 44.2 µM) | >=90% | 0.764 µg/mL (≈ 2.04 µM)
Cc1c(C(=O)NCCc2ccccc2)[n+]([O-])c2cc(Cl)ccc2[n+]1[O-] | >500 | > 100 µg/mL | >=90% | < 0.2 µg/mL
COc1ccc2c(c1)[n+]([O-])c(C(=O)NCCc1ccccc1)c(C)[n+]2[O-] |  |  | >=90% | 13.7 µg/mL (≈ 38.7 µM)
COc1ccc(CNC(=O)c2c(C)[n+]([O-])c3cc(C)c(C)cc3[n+]2[O-])cc1 |  |  | >=90% | > 100 µg/mL
Cc1c(C(=O)NCc2ccccc2)[n+]([O-])c2cc(F)ccc2[n+]1[O-] | >65.7 | > 100 µg/mL | >=90% | 1.52 µg/mL (≈ 4.65 µM)
COc1ccc(CCNC(=O)c2c(C)[n+]([O-])c3cc(Cl)c(Cl)cc3[n+]2[O-])cc1 | >66.079 | > 30 µg/mL | >=90% | 0.454 µg/mL (≈ 1.08 µM)
Cc1c(C(=O)NCc2ccccc2)[n+]([O-])c2cc(C(F)(F)F)ccc2[n+]1[O-] | >246.3 | > 100 µg/mL | >=90% | 0.406 µg/mL (≈ 1.08 µM)
COc1ccc(CNC(=O)c2c(C)[n+]([O-])c3ccc(OC)cc3[n+]2[O-])cc1 |  |  | >=90% | 12 µg/mL (≈ 32.5 µM)

Structure (SMILES) | Selectivity ratio [1] | IC50 (Vero) | Activity [2] | MIC [3]
Cc1c(C(=O)NCc2ccccc2)[n+]([O-])c2ccccc2[n+]1[O-] | >38.372 | > 100 µg/mL | >=90% | 2.61 µg/mL (≈ 8.42 µM)
Cc1c(C(=O)NCc2ccccc2)[n+]([O-])c2cc(Cl)ccc2[n+]1[O-] | >230.94 | > 100 µg/mL | >=90% | 0.433 µg/mL (≈ 1.26 µM)
Cc1c(C(=O)NCc2ccccc2)[n+]([O-])c2cc(Cl)c(Cl)cc2[n+]1[O-] | >500 | > 100 µg/mL | >=90% | < 0.2 µg/mL
Cc1c(C(=O)NCCc2ccccc2)[n+]([O-])c2cc(Cl)c(Cl)cc2[n+]1[O-] | >153.84 | > 30 µg/mL | >=90% | < 0.195 µg/mL
COc1ccc(CNC(=O)c2c(C)[n+]([O-])c3ccc(Cl)cc3[n+]2[O-])cc1 |  |  | >=90% | 
CO[C@H]1/C=C/O[C@@]2(C)Oc3c(C)c(O)c4c(O)c(c(/C=N/N5CCN(C)CC5)c(O)c4c3C2=O)NC(=O)/C(C)=C\C=C\[C@H](C)[C@H](O)[C@@H](C)[C@@H](O)[C@@H](C)[C@H](OC(C)=O)[C@@H]1C [RIFAMPIN] | >800 | > 100 µg/mL |  | 0.015 µg/mL (≈ 0.0182 µM)
Cc1c(C(=O)NCCc2ccccc2)[n+]([O-])c2cc(F)ccc2[n+]1[O-] | >198.41 | > 100 µg/mL | >=90% | 0.504 µg/mL (≈ 1.48 µM)
Cc1ccc2c(c1)[n+]([O-])c(C(=O)NCc1ccccc1)c(C)[n+]2[O-] | >23.77 | > 100 µg/mL | >=90% | 4.21 µg/mL (≈ 13 µM)
COc1ccc(CCNC(=O)c2c(C)[n+]([O-])c3ccccc3[n+]2[O-])cc1 | >8.6605 | > 30 µg/mL | >=90% | 3.46 µg/mL (≈ 9.8 µM)
COc1ccc(CCNC(=O)c2c(C)[n+]([O-])c3ccc(Cl)cc3[n+]2[O-])cc1 | >153.84 | > 30 µg/mL | >=90% | < 0.195 µg/mL
COc1ccc(CCNC(=O)c2c(C)[n+]([O-])c3cc(C)c(C)cc3[n+]2[O-])cc1 |  |  | >=90% | > 100 µg/mL
Cc1c(C(=O)NCCc2ccccc2)[n+]([O-])c2cc(C(F)(F)F)ccc2[n+]1[O-] | >26.019 | > 30 µg/mL | >=90% | 1.15 µg/mL (≈ 2.95 µM)
COc1ccc(CNC(=O)c2c(C)[n+]([O-])c3ccc(C)cc3[n+]2[O-])cc1 | >3.3696 | > 30 µg/mL | >=90% | 8.9 µg/mL (≈ 25.2 µM)
COc1ccc(CCNC(=O)c2c(C)[n+]([O-])c3ccc(C(F)(F)F)cc3[n+]2[O-])cc1 | >21.023 | > 30 µg/mL | >=90% | 1.43 µg/mL (≈ 3.39 µM)
COc1ccc(CNC(=O)c2c(C)[n+]([O-])c3ccc(C(F)(F)F)cc3[n+]2[O-])cc1 | >30.03 | > 30 µg/mL | >=90% | 0.999 µg/mL (≈ 2.45 µM)
COc1ccc(CCNC(=O)c2c(C)[n+]([O-])c3ccc(C)cc3[n+]2[O-])cc1 | >3.389 | > 30 µg/mL | >=90% | 8.85 µg/mL (≈ 24.1 µM)
Cc1cc2c(cc1C)[n+]([O-])c(C(=O)NCCc1ccccc1)c(C)[n+]2[O-] |  |  | >=90% | 16.4 µg/mL (≈ 46.6 µM)
COc1ccc(CCNC(=O)c2c(C)[n+]([O-])c3ccc(OC)cc3[n+]2[O-])cc1 |  |  | >=90% | 16.9 µg/mL (≈ 44 µM)
